Measured values collected from several papers.
Each line is one published result; the experiments were not run side by side.
Target: Mitogen-activated protein kinase kinase kinase 7 (MAP3K7, Homo sapiens, UniProt O43318)
Residues used in one study (O43318 1-606): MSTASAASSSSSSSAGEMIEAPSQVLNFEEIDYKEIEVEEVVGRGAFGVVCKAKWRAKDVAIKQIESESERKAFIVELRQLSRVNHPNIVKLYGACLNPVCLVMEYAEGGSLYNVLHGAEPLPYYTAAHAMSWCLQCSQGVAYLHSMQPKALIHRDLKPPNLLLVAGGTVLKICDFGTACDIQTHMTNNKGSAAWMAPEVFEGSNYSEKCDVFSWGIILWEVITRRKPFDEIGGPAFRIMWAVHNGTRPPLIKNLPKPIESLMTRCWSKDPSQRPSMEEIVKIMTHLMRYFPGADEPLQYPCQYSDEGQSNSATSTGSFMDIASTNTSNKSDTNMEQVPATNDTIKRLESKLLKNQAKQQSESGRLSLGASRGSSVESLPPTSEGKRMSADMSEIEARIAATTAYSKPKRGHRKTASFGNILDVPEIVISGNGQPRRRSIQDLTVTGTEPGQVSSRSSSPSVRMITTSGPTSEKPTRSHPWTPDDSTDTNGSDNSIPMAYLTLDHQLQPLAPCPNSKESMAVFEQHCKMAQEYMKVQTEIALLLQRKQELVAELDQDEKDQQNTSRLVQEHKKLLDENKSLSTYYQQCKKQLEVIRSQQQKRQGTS

Structure (SMILES) | observed | method | concentration | remaining binding [%]
F[C@@H]1CCN(c2nccc(-c3cnn4ncccc34)n2)C1 | binding | – | 1 µM | 100
CC(=O)N1CCC(c2ccc(C(=O)NC3=NCCN3)cc2C(F)(F)F)CC1 | cell-free assay | competition with immobilised ligand | 1 µM | 100
COc1cnc(Nc2cccc(S(N)(=O)=O)c2)nc1N1CCN(c2ccccc2)C(=O)C1 | binding | competition with immobilised ligand | 1 µM | 74
C[C@H]1CCN(c2nccc(-c3cnn4ncccc34)n2)C1 | binding | – | 1 µM | 71
O=C(NCCCN1CCOCC1)c1ccc(Nc2nccc(-c3cc4ccccc4s3)n2)cc1 | binding | competition with immobilised ligand | 1 µM | 31
CNC(=O)[C@@H]1CC[C@@H](n2c(-c3ccc4cnccc4c3)nc3ccc(C(=O)NCc4cccc(C(N)=O)c4)cc32)C1 | binding | competition with immobilised ligand | 1 µM | 100
Cc1c(NC(=O)c2cc(C(N)=O)nc3cc(F)ccc23)c(C(F)(F)F)nn1Cc1ccc(C#N)cc1 | cell-free assay | competition with immobilised ligand | 1 µM | 68
O=C(Nc1c[nH]nc1C(=O)NC1CCNCC1)c1cc(F)cc(F)c1 | binding | competition with immobilised ligand | 1 µM | 83
Cc1cnn2ncc(-c3ccnc(N(C)C)n3)c2c1 | binding | – | 1 µM | 77
C[C@@H](c1ccc(-n2cnc3c(N)ncnc32)cc1)N1CCc2nn(C)c(Cc3ccccc3)c2C1=O | binding | competition with immobilised ligand | 0.1 µM | 32
O=C(NCCCN1CCOCC1)c1ccc(Nc2ncc(Cl)c(-c3ccc(Cl)s3)n2)cc1 | binding | competition with immobilised ligand | 1 µM | 4.5
CC(C)(O)c1cncc(-c2nc3ccc(F)cc3n2C2CC2)c1 | cell-free assay | competition with immobilised ligand | 1 µM | 100
c1cnn2ncc(-c3ccnc(N4CCC45COC5)n3)c2c1 | binding | – | 1 µM | 51
NS(=O)(=O)c1cc(NC(=O)C2(c3ccccc3Cl)CC2)ccc1Oc1cccc(Cl)c1 | cell-free assay | competition with immobilised ligand | 1 µM | 98
O=C(c1ccc(Nc2ncc(Cl)c(-c3cc4ccccc4s3)n2)cc1)N1CCC(N2CCCC2)CC1 | binding | competition with immobilised ligand | 1 µM | 3.6
FC(F)(F)Oc1cccc(-c2cnc3ccc(-c4ccncc4)nn23)c1 | binding | competition with immobilised ligand | 5 µM | 34
NS(=O)(=O)c1cc(NC(=O)Cc2ccccc2)ccc1Oc1cccc(Cl)c1 | cell-free assay | competition with immobilised ligand | 1 µM | 75
COc1ccnn2ncc(-c3ccnc(N(C)C)n3)c12 | binding | – | 1 µM | 75
Cc1cc(NC(=O)c2cccc(S(F)(F)(F)(F)F)c2)cc(-n2ccn3nc(-c4cccnc4)cc23)c1 | cell-free assay | competition with immobilised ligand | 1 µM | 100
CN(C)c1nccc(-c2cnc3ncccn23)n1 | binding | – | 1 µM | 36
COc1cc(-c2cn(C3CCc4ccccc4N(CC(F)(F)F)C3=O)nn2)ccc1-n1ccc(C)n1 (stereo not shown) | cell-free assay | competition with immobilised ligand | 1 µM | 86
CN(C)c1nccc(-c2cnn3ncccc23)n1 | binding | – | 1 µM | 97
